Rows were chosen to be rich in hits. Some 1.8% of all compounds tested hit in one or more screens of this group.
CHRM5 agonist: CHRM5 agonism in calcium assay. P08912. CHO-K1 hM5 cells, Fluo-8 calcium fluorescence; 0% DMSO wells, 100% maximal acetylcholine response. activation, % at 3 µM. 0.19% of 360,000 active;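 active means activation above the run's mean over test compounds plus 3 SD, cut at about 23% in these data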;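 further: signal is peak over basal fluorescence ratio across the kinetic read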
M5 PAM: positive allosteric modulators of human muscarinic M5 receptor; P08912; CHO-K1 hM5, Fluo-8 calcium, ACh EC20 PAM; 0% = ACh EC20, 100% = ACh EC100; activation, % at 3 µM; 0.3% of 360,000 active; AID 624038;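 active means activation above the run cutoff, the mean activation of all test compounds plus 3 SD, cut at about 18% in these data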
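system = human M5 receptor in CHO-K1 cells | compound = one concentration, 3 µM final (nominal) | schedule = Post-acetylcholine fluorescence recording 140 s | signal = Fluo-8 calcium dye fluorescence, kinetic read | benchmarks = low control EC20 acetylcholine (0%), high control EC100 acetylcholine (100%) | repeats = singlicate, one well per test compound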
CHRM4 agonist: agonists of human muscarinic M4 receptor (CHRM4) | 0.14% of 360,000 active | CHO-K1 hM4/Gqi5, Fluo-8 calcium fluorescence; vehicle 0%, full acetylcholine response 100% | AID 624127 | activation, % at 3 µM | P08173;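 active means activation above the run mean over all test wells plus 3 SD, cut at about 32% in these data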;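 further: peak over basal fluorescence ratio per well then scaled between controls; 0% = DMSO wells and 100% = acetylcholine at EC100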
Target sequence (P08173 whole entry, looked up): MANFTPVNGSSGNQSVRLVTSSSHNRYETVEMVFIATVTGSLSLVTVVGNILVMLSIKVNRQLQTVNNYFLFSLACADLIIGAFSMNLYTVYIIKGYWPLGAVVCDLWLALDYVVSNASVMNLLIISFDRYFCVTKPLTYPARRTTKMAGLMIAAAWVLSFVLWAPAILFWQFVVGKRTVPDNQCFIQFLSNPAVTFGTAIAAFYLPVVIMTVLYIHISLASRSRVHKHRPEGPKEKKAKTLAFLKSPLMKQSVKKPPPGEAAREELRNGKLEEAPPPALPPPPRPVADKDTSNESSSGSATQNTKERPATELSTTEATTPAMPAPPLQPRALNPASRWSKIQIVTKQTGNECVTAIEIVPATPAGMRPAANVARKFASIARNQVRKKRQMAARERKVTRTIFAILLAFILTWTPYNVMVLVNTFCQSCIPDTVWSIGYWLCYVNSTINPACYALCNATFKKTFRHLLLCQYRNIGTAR
CHRM4 PAM: potentiates acetylcholine response at human M4 receptor. P08173. CHO-K1 hM4/Gqi5, Fluo-8 calcium fluorescence, ACh EC20; 0% = ACh EC20, 100% = maximal ACh. activation, % at 3 µM. 0.4% of 360,000 active. AID 624126;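 active means activation above its plate's cutoff, the mean activation of sample wells plus 3 SD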
CHRM5 antagonist: antagonists of human muscarinic M5 receptor (CHRM5); P08912; CHO-hM5 cells, Fluo-8 calcium fluorescence, ACh EC80; inhibition, % at 3 µM; 0.59% of 360,000 active; AID 624040;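 active means inhibition above a per-plate cutoff, the mean of that plate's test compounds plus 3 SD, cut at about 27% in these data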;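 further: 0% = acetylcholine EC80 with DMSO and 100% = DMSO without agonist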
M4 antag: blocks acetylcholine activation of human M4 receptor; 0.73% of 360,000 active; P08173; AID 624125; CHO-hM4 cells, ACh EC80, Fluo-8 calcium fluorescence; inhibition, % at 3 µM;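 active means inhibition above its plate's cutoff, the mean inhibition of sample wells plus 3 SD, cut at about 27% in these data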;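 further: 0% = acetylcholine EC80 with DMSO and 100% = DMSO without agonist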
* = called active by the depositor.

SMILES	CHRM5 agonist	M5 PAM	CHRM4 agonist	CHRM4 PAM	CHRM5 antagonist	M4 antag
CC1=NN(C(=S)Nc2ccccc2)C(C)(C)C1	-2.8	18.8*	0.5	2.0	10.2	1.7
CC(C)C[C@H]1CN([C@@H](CC(C)C)CN2CCC[C@H]2CN2C(=O)C(=O)NC[C@@H]2Cc2ccc(O)cc2)C(=O)C(=O)N1CC1CCCCCC1	-0.1	-5.3	1.0	-2.7	8.8	10.2
O=C(CN1CCN(C(=O)CNC(=O)c2ccc3c(c2)OCO3)CC1)Nc1ccccc1Cl	2.9	1.6	2.9	-1.3	-6.2	3.0
COCCNCCOc1ccccc1-c1ccccc1	-10.7	18.9*	1.5	2.2	-10.9	-1.1
CCOC(=O)C1=C(N)Oc2c(oc(CO)cc2=O)C1c1ccc(Cl)cc1 (centres undefined)	2.5	18.3*	1.1	-1.2	-2.0	10.6
C(#Cc1ccccc1)C[N+]1(CC#Cc2ccccc2)CCCCC1	-11.5	-15.7	0.8	-17.2	42.8*	32.6*
Clc1ccc2c(c1)C(N1CCNCC1)Cc1ccccc1S2 (centres undefined)	-9.7	-29.6	11.2	-14.6	96.7*	82.3*
CCOC(=O)C1CCCN(C(=S)Nc2ccc(Nc3ccccc3)cc2)C1 (centres undefined)	32.0*	-7.6	5.1	-10.7	1.0	15.8
CCOC(=O)C1CN(S(=O)(=O)c2ccc(C)cc2)C1	-7.0	19.6*	0.6	1.9	-4.0	-8.9
C=CCn1c(SCC(=O)Nc2cccnc2Cl)nnc1-c1ccc(Cl)cc1	8.2	25.5*	0.7	15.7	27.6*	22.0
Cc1cccc(C(=O)Nc2ccccc2C(=O)OCC(=O)Nc2ccc(C#N)cc2)c1	-0.2	-16.4	10.4	-13.7	27.8*	13.6
Cc1noc(C)c1C(=O)Nc1nnc(-c2ccccc2)s1	0.8	-1.6	3.4	3.8	0.0	-2.1
c1ccc2c(c1)nnn2Cn1nnc2ccccc21	-4.3	1.5	1.2	-1.9	7.6	-1.1
COc1ccc(NC(=O)Nc2cccc([N+](=O)[O-])c2)cc1Cl	4.7	-18.6	14.6	-11.6	30.6*	13.6
Cc1cccc(N2C(=O)N3[C@H](c4ccc(F)cc4)[C@@H]4C(=O)N(C5CCCCC5)C(=O)[C@@H]4[C@]3(Cc3ccc(Cl)cc3)C2=O)c1	0.3	13.1	1.4	6.3	3.5	5.1
Cc1nc(-c2cc(-c3ccc(Cl)cc3)no2)cs1	-0.2	3.7	0.7	1.4	2.2	0.2
COc1cccc(NC(=O)CCNC(=O)C2CCN(S(=O)(=O)c3ccc(F)cc3)CC2)c1	2.1	9.9	2.3	0.4	3.1	-8.1
CCOCCCNC(=O)C(NC(=O)CNC(C)=O)c1ccc(C)cc1 (centres undefined)	2.1	5.1	0.4	3.1	-3.3	6.9
COc1ccc(C(=O)NC(C(=O)OCC(=O)Nc2sccc2C(N)=O)C(C)C)cc1 (centres undefined)	7.9	-9.8	19.2	-0.8	3.0	-12.9
CCOC(=O)C1CCN(C2CCN(Cc3nc(-c4ccccc4)no3)CC2)CC1	-5.5	-7.2	3.9	-11.3	8.7	-0.4
Cc1ccc([N+](=O)[O-])cc1NC(=O)Nc1cccc(F)c1	9.8	-16.8	22.5	-15.7	30.4*	22.5
COc1ccc(Nc2nc(OC)nc(OC)n2)cc1	-1.0	-1.6	0.7	0.0	5.1	1.8
O=C(Nc1cccc(-c2cnc3ccccc3n2)c1)c1ccccc1	1.4	-4.3	0.9	4.4	-2.1	-5.5
COc1cc(/C=C2/CC/C(=C/c3ccc(O)c(OC)c3)C2=O)ccc1O	24.6*	-21.3	15.6	-17.9	36.4*	8.6
O=C(COC(=O)c1ccc(Cl)nc1)NC1CCCCCC1	-0.2	-0.5	0.4	26.1*	2.0	-1.1
SMILES	CHRM5 agonist	M5 PAM	CHRM4 agonist	CHRM4 PAM	CHRM5 antagonist	M4 antag
CC1(C)CC2(C)OC(=N)C1(C#N)C2(C#N)C#N (centres undefined)	0.1	11.5	0.3	9.9	-2.4	-1.4
COCCN(C(=O)c1cccc(-n2cnnn2)c1)c1c(N)n(CC(C)C)c(=O)[nH]c1=O	3.0	-1.7	0.3	7.7	4.0	-4.6
Cc1nnc(SCC(=O)Nc2cccc(S(=O)(=O)N(C)c3ccccc3)c2)s1	7.7	-17.8	12.8	-8.0	31.2*	24.9
CCCCCCCCCCCCCCCC[n+]1ccccc1	-2.1	-18.8	0.0	-16.0	86.5*	44.6*
CC(=O)c1ccc(S(=O)(=O)N2CCN(C(=O)CSc3ccc(F)cc3)CC2)cc1	-4.1	-3.5	2.8	-2.7	0.8	7.6
CC1(c2ccc(OC(F)F)cc2)NC(=O)N(CC(=O)c2ccc3c(c2)OCO3)C1=O (centres undefined)	42.2*	-21.1	39.7*	-7.9	5.3	-8.4
CCOC(=O)c1sc(NC(=O)C2CC(=O)N(c3ccc(OCC)cc3)C2)nc1C (centres undefined)	-4.8	-1.6	2.6	-0.1	11.7	-1.0
CC(C)(C)C(=O)Nc1cc(NC(=O)C(C)(C)C)cc(C(=O)NNC(=O)c2ccncc2)c1	-0.6	2.1	0.7	2.7	2.6	-3.3
Cc1cc(OCC(=O)NCCc2ccc(Cl)cc2)c2c(C)cc(=O)oc2c1	-0.6	19.0*	0.3	11.1	-12.8	-14.6
COC(=O)[C@H](CC(C)C)NC(=O)Nc1ccccc1F	-5.4	-14.3	15.2	-24.6	26.6	-7.9
COc1ccc(/C=C/C(=O)Nc2cccc(S(=O)(=O)NC3=NCCCCC3)c2)cc1OC	3.1	-7.5	8.9	-4.5	1.0	1.2
Clc1ccc(OCc2nnc(SCCN3CCCCC3)n2Cc2ccco2)cc1	-7.3	-16.6	1.5	-27.5	11.6	58.4*
O=c1[nH]c(C2CCN(S(=O)(=O)c3ccc(S(=O)(=O)NC4CC4)cc3)CC2)nc2c1nnn2Cc1cccc(F)c1	-3.9	-0.4	0.0	-19.9	6.7	44.9*
O=C(O)CCCCCNC(=O)CSc1nnc(-c2ccco2)n1-c1ccccc1	-1.2	-0.5	1.6	-5.7	1.8	-4.7
O=C(c1cccc(S(=O)(=O)N2CCOCC2)c1)N1CCN(C/C=C/c2ccccc2)CC1	-11.7	-48.6	4.7	-13.6	39.3*	-4.6
Oc1[nH]c2ccccc2c1N=Nc1ccccn1	3.2	0.5	0.7	6.7	11.4	-8.1
NS(=O)(=O)c1ccc(NC(=O)C2Cc3ccccc3C(=O)O2)cc1 (centres undefined)	0.4	7.3	2.0	25.7*	-6.5	-9.2
O=[N+]([O-])c1ccc(S(=O)Cc2ccccc2)c([N+](=O)[O-])c1 (centres undefined)	6.5	-11.1	5.7	-9.6	21.1	76.8*
C[C@@H](NC(=O)c1nc[nH]c1C(=O)OCc1ccccc1)c1ccccc1	1.6	-4.1	1.6	-0.5	19.7	-2.3
Cc1c(NC(=O)CN2c3ccccc3CC2C)c(=O)n(-c2ccccc2)n1C (centres undefined)	-3.0	-18.6	18.8	-17.8	19.1	-11.1
